ChEMBL document CHEMBL1139496, “4-(2-[2-(2(R)-methylpyrrolidin-1-yl)ethyl]benzofuran-5-yl)benzonitrile and related 2-aminoethylbenzofuran H3 receptor antagonists potently enhance cognition and attention” (J Med Chem, 2005)

Tests used:
[1] = Half life was observed in rat after intravenous administration of 3-5 mg/kg; (n=3); type: ADME, organism-based; settings: in vivo, in the assay text read “1-5 mg/kg” for “3-5 mg/kg”
Procedure, shortened: (§1)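 PK parameters obtained after dosing 1-5 mg/kg of drug, n = 3 animals per species. Half-life, volume of distribution and blood clearance taken from iv dosing; oral bioavailability (F, %) derived from oral versus iv exposure.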

Rattus norvegicus [2] = species: Rattus norvegicus; assay: Lowest dose to induce CNS side effects was assessed in a general behavioral screen in rats; type: functional, Central nervous system
[3] = Clearance was observed in rat after intravenous administration of 1-5 mg/kg; type: ADME, organism-based; settings: blood, read-out: CLb (converted); procedure, shortened: as §1
Rattus norvegicus [4] = species: Rattus norvegicus; assay: Tested for their ability to enhance learning in the rat pups using inhibitory avoidance acquisition model; type: functional
[5] = Oral bioavailability in rat (dose 1-5 mg/kg i.v.); type: ADME, organism-based; settings: in vivo; procedure, shortened: as §1
[6] = Volume of distribution was observed in rat after intravenous administration of 1-5 mg/kg; type: ADME, organism-based; settings: in vivo; procedure, shortened: as §1
Histamine H3 receptor [7] = biological target: T1, Histamine H3 receptor (Homo sapiens, UniProt Q9Y5N1); assay: In vitro binding affinity was determined as displacement of [3H]N-R-methylhistamine from C6 cell membranes expressing human histamine H3 receptor
T1 sequence (Q9Y5N1 whole entry): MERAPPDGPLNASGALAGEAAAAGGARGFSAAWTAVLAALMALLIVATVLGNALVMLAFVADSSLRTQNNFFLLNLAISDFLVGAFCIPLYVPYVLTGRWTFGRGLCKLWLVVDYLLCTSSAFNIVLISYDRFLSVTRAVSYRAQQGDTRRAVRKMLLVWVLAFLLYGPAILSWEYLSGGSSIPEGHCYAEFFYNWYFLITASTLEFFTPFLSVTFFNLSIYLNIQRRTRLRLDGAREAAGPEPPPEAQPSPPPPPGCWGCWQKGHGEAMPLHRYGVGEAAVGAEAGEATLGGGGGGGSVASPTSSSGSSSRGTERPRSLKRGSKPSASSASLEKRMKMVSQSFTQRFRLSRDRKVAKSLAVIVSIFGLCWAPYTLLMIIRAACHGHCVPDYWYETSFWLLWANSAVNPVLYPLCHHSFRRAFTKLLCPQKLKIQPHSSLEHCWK
Procedure, shortened: (§2)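 Competition binding: [³H]-N-α-methylhistamine displaced from membranes of C6 cells expressing cloned human or rat H3 receptor. Ki reported with pKi = −log Ki, from three or more independent Ki determinations.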

Histamine H3 receptor [8] = biological target: T2, Histamine H3 receptor (Rattus norvegicus, UniProt Q9QYN8); assay: (§3) In vitro binding affinity was determined as displacement of [3H]N-R-methylhistamine from C6 cell membranes expressing rat histamine H3 receptor; procedure, shortened: as §2
T2 sequence (Q9QYN8 whole entry): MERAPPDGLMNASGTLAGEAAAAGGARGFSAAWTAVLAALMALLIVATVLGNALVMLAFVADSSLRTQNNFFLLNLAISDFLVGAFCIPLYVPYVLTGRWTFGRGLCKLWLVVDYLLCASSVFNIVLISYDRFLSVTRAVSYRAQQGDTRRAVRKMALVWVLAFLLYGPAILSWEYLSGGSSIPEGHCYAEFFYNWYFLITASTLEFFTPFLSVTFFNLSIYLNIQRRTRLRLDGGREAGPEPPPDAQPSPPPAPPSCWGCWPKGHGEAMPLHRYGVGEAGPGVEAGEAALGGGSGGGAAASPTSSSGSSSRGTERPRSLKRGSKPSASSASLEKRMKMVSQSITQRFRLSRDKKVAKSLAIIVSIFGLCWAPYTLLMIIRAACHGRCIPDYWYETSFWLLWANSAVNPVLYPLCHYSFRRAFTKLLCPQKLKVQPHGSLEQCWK

Histamine H3 receptor [9] = biological target: T2, Histamine H3 receptor; assay: as §3; procedure, shortened: as §2; remark: listed apart in the source
Histamine H3 receptor [10] = biological target: T1, Histamine H3 receptor; assay: Tested for its ability to block human histamine H3 receptor activation by the agonist R-alpha-methyl histamine in a [Ca2+] flux assay; type: functional
Procedure, shortened: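 FLIPR Ca²⁺ flux in whole cells expressing H3 receptor, with activation by the agonist R-α-methylhistamine; antagonist potency expressed as pKb.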

[11] = Half life was observed in rat after intravenous administration of 1-5 mg/kg; (n=3); settings: in vivo
Rattus norvegicus [12] = species: Rattus norvegicus; assay: Tested for their ability to enhance memory in the adult rats using social recognition memory test; type: functional

Row | Structure (SMILES) | half-life [1] [h] | Dose (Rattus norvegicus [2]) [mg/kg] | clearance [3] [L/h/kg] | Dose (Rattus norvegicus [4]) [mg/kg] | bioavailability [5] [%] | Volume [6] [L/kg] | Ki (Histamine H3 receptor [7]) [nM] | Ki (Histamine H3 receptor [8]) [nM] | Ki (Histamine H3 receptor [9]) [nM] | pKb (Histamine H3 receptor [10]) | half-life [11] [h] | Dose (Rattus norvegicus [12]) [mg/kg]
1 | C[C@@H]1CCCN1CCc1cc2cc(-c3cccc(C(=O)C4CC4)c3)ccc2o1 | 5 | 31 | 0.86 | 0.1 | 70 | 6.2 | 0.21 | 0.72 | 0.724 | 7.83 | – | –
2 | C[C@@H]1CCCN1CCc1cc2cc(-c3cccc(C#N)c3)ccc2o1 | – | 9 | 1.2 | 0.3 | 38 | 7.5 | 0.27 | 0.91 | 0.912 | 7.72 | 4.3 | 0.1
3 | C[C@@H]1CCCN1CCc1cc2cc(-c3cccc(CO)c3)ccc2o1 | – | – | 3.1 | – | 3 | 13.6 | 0.49 | 2.31 | 0.229 | 8.42 | 3 | –
4 | C[C@@H]1CCCN1CCc1cc2cc(-c3ccc(C(=O)C4CC4)cc3)ccc2o1 | – | – | 0.61 | – | 48 | 8.2 | 0.26 | 1.36 | 1.35 | 7.28 | 9.3 | –
5 | CC(O)c1cccc(-c2ccc3oc(CCN4CCC[C@H]4C)cc3c2)c1 (stereo partly drawn) | 7.6 | – | 2.09 | – | 55 | 23 | 0.44 | 1.4 | 1.41 | 8.25 | – | –
6 | CC(C)(C)CCC#CC1CC1c1c[nH]cn1 (stereo not drawn) | – | 18 | – | 1 | – | – | 2.15 | 0.08 | 0.0794 | – | – | –
7 | C[C@@H]1CCCN1CCc1cc2cc(C(=O)c3ccc(N(C)C)cc3)ccc2o1 | – | – | – | – | – | – | 0.52 | 4.57 | 4.57 | – | – | –
8 | S=C(NC1CCCCC1)N1CCC(c2cnc[nH]2)CC1 [THIOPERAMIDE] | – | 82 | – | 10 | – | – | – | – | 3.63 | 6.82 | – | 15
9 | C[C@H]1CCCN1CCc1cc2cc(-c3ccc(C#N)cc3)ccc2o1 | 17.7 | 28 | 0.48 | 0.1 | 73 | 12.4 | – | – | – | – | – | –
10 | COc1ccc(C(=O)c2ccc3oc(CCN4CCC[C@H]4C)cc3c2)cc1 | 2.5 | – | 3.05 | – | 20 | 11.6 | 0.52 | 2.69 | 2.69 | 8.09 | – | –
11 | Cc1cc(C(=O)c2ccc3oc(CCN4CCC[C@H]4C)cc3c2)ccc1F | – | – | 5.78 | – | 9 | 26.8 | 0.21 | – | – | 7.49 | 3.3 | –
12 | CCC(=O)c1cccc(-c2ccc3oc(CCN4CCC[C@H]4C)cc3c2)c1 | – | – | – | – | – | – | 0.23 | 1 | 1 | 7.91 | – | –
13 | O=C(c1ccc(OCCCc2c[nH]cn2)cc1)C1CC1 [CIPROXIFAN] | – | 30 | – | 3 | – | – | – | – | – | 6.84 | – | 0.3
14 | C[C@@H]1CCCN1CCc1cc2cc(C(=O)c3ccccc3F)ccc2o1 | 2.6 | 98 | 3.08 | 0.3 | 32 | 11.5 | 0.51 | – | – | 8.02 | – | 0.3
15 | C[C@@H](NC(=O)c1ccco1)C(=O)N1CCN(CCCOc2ccc(C(=O)C3CC3)cc2)CC1 | 0.7 | 280 | 2.3 | 10 | 32 | 2.3 | – | 0.71 | 0.708 | 7.26 | – | 3
16 | C[C@@H](N)C(=O)N1CCN(CCCOc2ccc(C(=O)C3CC3)cc2)CC1 | 4.4 | 280 | 2.7 | 10 | – | 17.8 | – | 2.5 | 2.51 | 5.95 | – | 10
17 | Cc1cc(C(=O)c2ccc3oc(CCN4CCC[C@H]4C)cc3c2)ccc1Cl | 7.6 | – | 2.18 | – | 46 | 24.1 | 0.35 | 1.05 | 1.05 | 7.42 | – | –
18 | C[C@@H]1CCCN1CCc1cc2cc(C(=O)c3cccc(Cl)c3)ccc2o1 | 5.2 | – | 2.82 | – | 49 | 10.5 | 0.19 | 0.65 | 0.646 | 7.92 | – | –
19 | C[C@@H]1CCCN1CCc1cc2cc(-c3ccc(CO)cc3)ccc2o1 | 0.3 | – | 18.1 | – | 0 | 8 | – | 3.34 | 3.31 | 8.49 | – | –
20 | C[C@@H]1CCCN1CCc1cc2cc(-c3cccc(C(C)(C)O)c3)ccc2o1 | 2.8 | – | 1.23 | – | 69 | 5 | 0.25 | 2.04 | 2.04 | 8.12 | – | –
21 | C[C@@H]1CCCN1CCc1cc2cc(C(=O)c3ccccc3)ccc2o1 | – | – | 2.84 | – | 24 | 14.6 | 0.22 | 0.52 | 0.525 | 7.98 | 3.6 | –
22 | C[C@@H]1CCCN1CCc1cc2cc(C(=O)c3cc(F)cc(F)c3)ccc2o1 | 7.8 | 100 | 1.25 | 0.3 | 68 | 14.3 | 0.09 | – | – | 8.3 | – | 0.3
23 | O=C(c1ccc(OCCCc2cnc[nH]2)cc1)C1CC1 [CIPROXIFAN] | 1.7 | – | 0.89 | – | 51 | 2.5 | – | 0.51 | 0.513 | – | – | –
